Reference: ChEMBL document CHEMBL4831495, “Discovery of novel BCR-ABL PROTACs based on the cereblon E3 ligase design, synthesis, and biological evaluation” (Eur J Med Chem, 2021)
Calls of active or inactive are those of the source. No cut-off for these calls is given here.

Tests used:
[1] = test system: Protein cereblon/Tyrosine-protein kinase ABL1/Breakpoint cluster region protein (Homo sapiens), P00519+P11274+Q96SW2 [F317L]; assay: PROTAC activity at CRBN/BCR-ABL F317L mutant in human K562 cells assessed as degradation by Western blot analysis relative to control; assay type: cell-based
Procedure, shortened: (§1)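 Cells plated at 3 × 10^5 cells/mL and exposed to compounds at the indicated concentrations and times. Cells were then harvested, washed in cold PBS and lysed in 1× SDS buffer with protease inhibitor cocktail. Protein was quantified by detergent-compatible Bradford assay, and BCR-ABL was detected by Western blot with a c-ABL antibody.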

[2] = Tmax in Wistar rat at 2 mg/kg, iv by LC-MS/MS analysis; assay type: ADME, organism-based; details: in vivo
Procedure, shortened: (§2)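 Single intravenous dose of 2 mg/kg into the femoral vein of female Wistar rats, given as a solution in NMP/PEG200 (1:9, v/v). Plasma was collected by sublingual vein bleeding at 0.083, 0.25, 0.5, 1, 2, 4, 6, 8, 12 and 24 h from one group of rats (n = 3). Samples were extracted and quantified by LC-MS/MS, LOQ 2.5 ng/mL.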

[3] = target: T1, Protein cereblon/Tyrosine-protein kinase ABL1/Breakpoint cluster region protein (Homo sapiens, UniProt P00519+P11274+Q96SW2); assay: PROTAC activity at CRBN/Bcr-Abl in human K562 cells assessed as reduction in Bcr-Abl level at 30 nM by Western blotting analysis; assay type: cell-based; details: time 0-24 hrs
Target sequence in this assay (P00519 whole entry, looked up): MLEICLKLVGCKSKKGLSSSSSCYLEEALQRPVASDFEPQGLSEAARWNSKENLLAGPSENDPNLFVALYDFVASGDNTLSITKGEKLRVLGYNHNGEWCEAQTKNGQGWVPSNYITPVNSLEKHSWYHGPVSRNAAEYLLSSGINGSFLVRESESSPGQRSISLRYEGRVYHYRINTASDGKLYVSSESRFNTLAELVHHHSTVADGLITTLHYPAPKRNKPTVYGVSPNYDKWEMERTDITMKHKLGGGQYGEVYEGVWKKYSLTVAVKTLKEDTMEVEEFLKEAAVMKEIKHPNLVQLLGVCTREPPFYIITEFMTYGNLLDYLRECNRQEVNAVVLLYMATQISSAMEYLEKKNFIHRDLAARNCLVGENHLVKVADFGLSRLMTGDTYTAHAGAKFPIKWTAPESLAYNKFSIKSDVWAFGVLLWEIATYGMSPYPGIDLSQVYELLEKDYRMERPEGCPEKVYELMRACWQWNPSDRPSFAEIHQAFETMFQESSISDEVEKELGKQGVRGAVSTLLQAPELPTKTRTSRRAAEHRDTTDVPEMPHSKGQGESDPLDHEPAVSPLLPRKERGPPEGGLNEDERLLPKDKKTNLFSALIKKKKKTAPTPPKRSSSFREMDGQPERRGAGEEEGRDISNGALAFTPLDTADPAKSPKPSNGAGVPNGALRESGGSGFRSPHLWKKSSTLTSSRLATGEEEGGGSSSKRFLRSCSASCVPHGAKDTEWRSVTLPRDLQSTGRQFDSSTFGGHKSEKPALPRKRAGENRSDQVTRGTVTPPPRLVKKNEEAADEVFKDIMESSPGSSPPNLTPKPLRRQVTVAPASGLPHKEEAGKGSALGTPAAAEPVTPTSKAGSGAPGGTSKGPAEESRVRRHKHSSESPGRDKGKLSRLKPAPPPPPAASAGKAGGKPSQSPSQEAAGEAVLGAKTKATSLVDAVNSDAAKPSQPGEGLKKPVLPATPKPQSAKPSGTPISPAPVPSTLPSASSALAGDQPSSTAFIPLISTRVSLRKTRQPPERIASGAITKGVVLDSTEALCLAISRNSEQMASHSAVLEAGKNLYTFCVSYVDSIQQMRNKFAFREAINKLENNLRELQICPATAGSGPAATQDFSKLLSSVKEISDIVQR
Target sequence in this assay (P11274 whole entry, looked up): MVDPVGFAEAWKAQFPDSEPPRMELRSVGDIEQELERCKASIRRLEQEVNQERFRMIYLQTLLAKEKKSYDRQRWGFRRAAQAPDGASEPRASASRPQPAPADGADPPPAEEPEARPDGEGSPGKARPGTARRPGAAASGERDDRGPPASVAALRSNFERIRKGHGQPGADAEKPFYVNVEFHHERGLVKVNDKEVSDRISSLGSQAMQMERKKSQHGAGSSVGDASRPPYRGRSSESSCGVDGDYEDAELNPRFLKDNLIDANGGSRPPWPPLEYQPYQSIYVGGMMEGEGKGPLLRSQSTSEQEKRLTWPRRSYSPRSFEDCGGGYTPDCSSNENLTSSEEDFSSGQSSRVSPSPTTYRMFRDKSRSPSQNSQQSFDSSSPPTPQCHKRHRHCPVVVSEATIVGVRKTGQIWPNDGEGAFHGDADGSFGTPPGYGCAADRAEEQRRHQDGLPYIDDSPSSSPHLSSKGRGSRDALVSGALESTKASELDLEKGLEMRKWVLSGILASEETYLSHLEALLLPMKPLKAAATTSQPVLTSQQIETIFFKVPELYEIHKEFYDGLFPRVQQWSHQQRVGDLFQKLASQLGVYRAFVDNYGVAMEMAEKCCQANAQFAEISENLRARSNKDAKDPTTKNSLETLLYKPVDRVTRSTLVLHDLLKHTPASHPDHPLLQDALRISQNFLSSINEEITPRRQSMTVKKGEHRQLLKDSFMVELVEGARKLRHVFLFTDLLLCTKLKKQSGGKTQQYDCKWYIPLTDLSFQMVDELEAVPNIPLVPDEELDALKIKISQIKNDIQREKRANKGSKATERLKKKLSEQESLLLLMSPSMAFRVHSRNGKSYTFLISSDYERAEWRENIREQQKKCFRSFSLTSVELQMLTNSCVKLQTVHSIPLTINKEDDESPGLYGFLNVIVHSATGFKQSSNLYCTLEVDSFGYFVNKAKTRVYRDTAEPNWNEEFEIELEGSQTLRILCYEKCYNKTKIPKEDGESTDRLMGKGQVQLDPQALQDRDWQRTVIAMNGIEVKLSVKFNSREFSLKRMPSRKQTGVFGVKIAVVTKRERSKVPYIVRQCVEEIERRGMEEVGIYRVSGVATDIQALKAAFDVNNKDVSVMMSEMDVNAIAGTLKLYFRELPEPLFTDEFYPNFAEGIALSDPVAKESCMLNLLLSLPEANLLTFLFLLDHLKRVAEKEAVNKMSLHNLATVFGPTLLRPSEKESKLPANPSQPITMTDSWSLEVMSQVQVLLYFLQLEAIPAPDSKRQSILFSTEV
Target sequence in this assay (Q96SW2 whole entry, looked up): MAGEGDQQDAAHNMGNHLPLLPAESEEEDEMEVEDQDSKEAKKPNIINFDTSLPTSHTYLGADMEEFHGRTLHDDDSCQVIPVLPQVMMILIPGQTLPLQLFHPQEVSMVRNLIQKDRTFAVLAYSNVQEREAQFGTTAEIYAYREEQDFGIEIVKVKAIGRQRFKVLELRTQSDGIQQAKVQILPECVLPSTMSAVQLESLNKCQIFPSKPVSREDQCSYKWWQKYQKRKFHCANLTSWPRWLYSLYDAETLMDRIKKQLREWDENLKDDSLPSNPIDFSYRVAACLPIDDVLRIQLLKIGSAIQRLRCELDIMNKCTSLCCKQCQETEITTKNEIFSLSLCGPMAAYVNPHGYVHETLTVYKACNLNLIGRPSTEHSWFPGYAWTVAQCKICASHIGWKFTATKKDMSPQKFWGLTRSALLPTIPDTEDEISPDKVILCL

[4] = target: Protein cereblon/Platelet-derived growth factor receptor beta (Homo sapiens) (UniProt P09619+Q96SW2); assay: PROTAC activity at CRBN/PDGFRbeta in human K562 cells assessed as PDGFRbeta degrading activity by Western blotting analysis; assay type: cell-based
[5] = target: T1, Protein cereblon/Tyrosine-protein kinase ABL1/Breakpoint cluster region protein; assay: PROTAC activity at CRBN/Bcr-Abl in human K562 cells assessed as reduction in STAT5 level after 16 hrs by Western blotting analysis; assay type: cell-based
Procedure, shortened: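 K562 cells were plated at 3 × 10^5 cells/mL and treated with graded concentrations for 16 h. Lysates in 1× SDS buffer with protease inhibitors were quantified by Bradford assay. Western blots were probed with antibodies against Stat5, phospho-Stat5 (Tyr694) and […], among others.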
Target sequence in this assay (P00519 whole entry, looked up): as the sequence (P00519 whole entry, looked up) above
Target sequence in this assay (P11274 whole entry, looked up): as the sequence (P11274 whole entry, looked up) above
Target sequence in this assay (Q96SW2 whole entry, looked up): as the sequence (Q96SW2 whole entry, looked up) above

[6] = target: T1, Protein cereblon/Tyrosine-protein kinase ABL1/Breakpoint cluster region protein; assay: PROTAC activity at CRBN/Bcr-Abl in human K562 cells assessed as reduction in Bcr-Abl level at 30 nM preincubated with NEDD8 inhibitor MLN4924 for 2 hrs and measured after 8 hrs by Western blotting analysis; assay type: cell-based
Procedure, shortened: (§3)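 K562 cells were pretreated for 2 h with MG132 ([…] as printed) or MLN4924 ([…] as printed), then exposed to degrader at 30 nM for 8 h. Cells were lysed in 1× SDS buffer with protease inhibitors, and protein was quantified by Bradford assay. BCR-ABL and c-ABL were detected by Western blot.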
Target sequence in this assay (P00519 whole entry, looked up): as the sequence (P00519 whole entry, looked up) above
Target sequence in this assay (P11274 whole entry, looked up): as the sequence (P11274 whole entry, looked up) above
Target sequence in this assay (Q96SW2 whole entry, looked up): as the sequence (Q96SW2 whole entry, looked up) above

K562 [7] = assay: Antitumor activity against human K562 cells xenografted in NOD-SCID mouse assessed as tumor growth inhibition at 1 mg/kg, ip administered daily 10 days; assay type: functional; details: 240 h, time 10 day, read-out: TGI
Procedure, shortened: (§4)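 Mice carried K562-Luc xenografts, with 2 × 10^6 cells inoculated per mouse. Dosing began at a mean tumor volume of about 200 mm3. Drug in DMSO/PEG 400/40% hydroxypropyl-(1:3:6, vol/vol) was given ip once daily for 10 consecutive days at 1, 3 or 10 mg/kg. Calipers were used 2-3 times weekly, with V = L × W²/2, and TGI was calculated at day 10.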

[8] = Clearance in Wistar rat at 2 mg/kg, iv by LC-MS/MS analysis; assay type: ADME, organism-based; details: in vivo; procedure, shortened: as §2
[9] = Apparent volume of distribution during steady state in Wistar rat at 2 mg/kg, iv by LC-MS/MS analysis; assay type: ADME, organism-based; details: in vivo, read-out: Vdss; procedure, shortened: as §2
[10] = target: T1, Protein cereblon/Tyrosine-protein kinase ABL1/Breakpoint cluster region protein; assay: PROTAC activity at CRBN/Bcr-Abl in human K562 cells assessed as degrading activity by Western blotting analysis; assay type: cell-based
[11] = target: T1, Protein cereblon/Tyrosine-protein kinase ABL1/Breakpoint cluster region protein; assay: PROTAC activity at CRBN/Bcr-Abl in human K562 cells assessed as reduction in C-Abl level at 30 nM preincubated with proteasome inhibitor MG132 for 2 hrs and measured after 8 hrs by Western blotting analysis; assay type: cell-based; procedure, shortened: as §3
Target sequence in this assay (P00519 whole entry, looked up): as the sequence (P00519 whole entry, looked up) above
Target sequence in this assay (P11274 whole entry, looked up): as the sequence (P11274 whole entry, looked up) above
Target sequence in this assay (Q96SW2 whole entry, looked up): as the sequence (Q96SW2 whole entry, looked up) above

[12] = Toxicity in NOD-SCID mouse xenografted with human K562 cells assessed as reduction in body weight at 100 mg/kg, ip measured on day 10; assay type: organism-based; details: in vivo
[13] = Half life in Wistar rat at 2 mg/kg, iv by LC-MS/MS analysis; assay type: ADME, organism-based; details: in vivo; procedure, shortened: as §2
[14] = test system: Protein cereblon/Tyrosine-protein kinase ABL1/Breakpoint cluster region protein (Homo sapiens), P00519+P11274+Q96SW2 [V299L]; assay: PROTAC activity at CRBN/BCR-ABL V299L mutant in human K562 cells assessed as degradation by Western blot analysis relative to control; assay type: cell-based; procedure, shortened: as §1
[15] = target: T1, Protein cereblon/Tyrosine-protein kinase ABL1/Breakpoint cluster region protein; assay: PROTAC activity at CRBN/Bcr-Abl in human K562 cells assessed as reduction in Bcr-Abl level at 30 nM preincubated with proteasome inhibitor MG132 for 2 hrs and measured after 8 hrs by Western blotting analysis; assay type: cell-based; procedure, shortened: as §3
Target sequence in this assay (P00519 whole entry, looked up): as the sequence (P00519 whole entry, looked up) above
Target sequence in this assay (P11274 whole entry, looked up): as the sequence (P11274 whole entry, looked up) above
Target sequence in this assay (Q96SW2 whole entry, looked up): as the sequence (Q96SW2 whole entry, looked up) above

[16] = Cmax in Wistar rat at 2 mg/kg, iv by LC-MS/MS analysis; assay type: ADME, organism-based; parameters: route intravenous, dose 2 mg/kg; details: in vivo; procedure, shortened: as §2
[17] = target: T1, Protein cereblon/Tyrosine-protein kinase ABL1/Breakpoint cluster region protein; assay: PROTAC activity at CRBN/Bcr-Abl in human K562 cells assessed as reduction in CRLK level after 16 hrs by Western blotting analysis; assay type: cell-based
Target sequence in this assay (P00519 whole entry, looked up): as the sequence (P00519 whole entry, looked up) above
Target sequence in this assay (P11274 whole entry, looked up): as the sequence (P11274 whole entry, looked up) above
Target sequence in this assay (Q96SW2 whole entry, looked up): as the sequence (Q96SW2 whole entry, looked up) above

[18] = test system: Protein cereblon/Tyrosine-protein kinase ABL1/Breakpoint cluster region protein (Homo sapiens), P00519+P11274+Q96SW2 [E255V]; assay: PROTAC activity at CRBN/BCR-ABL E255V mutant in human K562 cells assessed as degradation by Western blot analysis relative to control; assay type: cell-based; procedure, shortened: as §1
[19] = target: Protein cereblon/Proto-oncogene tyrosine-protein kinase Src (Homo sapiens) (UniProt P12931+Q96SW2); assay: PROTAC activity at CRBN/Src in human K562 cells assessed as Src degrading activity by Western blotting analysis; assay type: cell-based
Chain of Protein cereblon/Proto-oncogene tyrosine-protein kinase Src (Homo sapiens) (P12931 whole entry, looked up): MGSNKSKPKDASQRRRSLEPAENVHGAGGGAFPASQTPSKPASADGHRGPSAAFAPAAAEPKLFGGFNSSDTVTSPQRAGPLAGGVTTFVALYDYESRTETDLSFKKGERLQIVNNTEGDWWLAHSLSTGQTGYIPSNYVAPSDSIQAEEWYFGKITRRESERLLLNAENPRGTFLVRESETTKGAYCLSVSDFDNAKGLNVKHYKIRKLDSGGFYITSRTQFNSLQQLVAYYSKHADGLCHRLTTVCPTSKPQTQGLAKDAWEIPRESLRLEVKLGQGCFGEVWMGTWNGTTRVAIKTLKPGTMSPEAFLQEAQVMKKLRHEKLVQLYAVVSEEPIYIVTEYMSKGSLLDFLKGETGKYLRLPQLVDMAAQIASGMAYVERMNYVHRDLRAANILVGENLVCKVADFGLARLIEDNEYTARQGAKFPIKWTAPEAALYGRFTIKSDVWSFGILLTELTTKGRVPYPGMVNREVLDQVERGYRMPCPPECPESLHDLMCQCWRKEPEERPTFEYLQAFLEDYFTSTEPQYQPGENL
Chain of Protein cereblon/Proto-oncogene tyrosine-protein kinase Src (Homo sapiens) (Q96SW2 whole entry, looked up): as the sequence (Q96SW2 whole entry, looked up) above

[20] = Apparent volume of distribution during terminal state in Wistar rat at 2 mg/kg, iv by LC-MS/MS analysis; assay type: ADME, organism-based; details: in vivo, read-out: Vz; procedure, shortened: as §2
[21] = MRT (0 to t) in Wistar rat at 2 mg/kg, iv by LC-MS/MS analysis; assay type: ADME, organism-based; details: in vivo; procedure, shortened: as §2
[22] = target: T1, Protein cereblon/Tyrosine-protein kinase ABL1/Breakpoint cluster region protein; assay: PROTAC activity at CRBN/Bcr-Abl in human K562 cells assessed as reduction in C-Abl level at 30 nM preincubated with NEDD8 inhibitor MLN4924 for 2 hrs and measured after 8 hrs by Western blotting analysis; assay type: cell-based; procedure, shortened: as §3
K562 [23] = assay: Antitumor activity against human K562 cells xenografted in NOD-SCID mouse assessed as tumor growth inhibition at 3 mg/kg, ip administered daily 10 days; assay type: functional; details: 240 h, time 10 day, read-out: TGI; procedure, shortened: as §4
[24] = AUC (0 to t) in Wistar rat at 2 mg/kg, iv by LC-MS/MS analysis; assay type: ADME, organism-based; parameters: dose 2 mg/kg; details: in vivo; procedure, shortened: as §2
K562 [25] = assay: Antitumor activity against human K562 cells xenografted in NOD-SCID mouse assessed as tumor growth inhibition at 10 mg/kg, ip administered daily 10 days; assay type: functional; details: 240 h, time 10 day, read-out: TGI; procedure, shortened: as §4
K562 [26] = assay: Antiproliferative activity against human K562 cells assessed as cell growth inhibition measured after 48 hrs by CCK8 assay; assay type: functional, cell-based; details: K562, 48 h
Procedure, shortened: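 Cells were seeded at 3000-20,000 per well and given 3-fold serial dilutions of compound in medium. After 2 days at 37 °C in 5% CO2, CCK-8 reagent was added for 2-4 h and absorbance was read at 450 nm.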

With `Cc1nc(Nc2ncc(C(=O)Nc3c(C)cccc3Cl)s2)cc(N2CCN(CCSc3cccc4c3C(=O)N(C3CCC(=O)NC3=O)C4=O)CC2)n1` (stereo unspecified) the Activity [1] was “Active”, the Tmax [2] was 4.8 min and the inhibition [3] was “Active”. For the same compound, the Activity [4] was “inactive”, the inhibition [5] was “Active” and the inhibition [6] was “Active”. For the same compound, the inhibition in vivo at 1 mg/kg (K562 [7]) was 78.9%, the clearance [8] was 35.7 mL/min/kg and the Vd [9] was 5.23 L/kg. The DC50 [10] was 0.18 nM, the inhibition [11] was “Active” and the Activity [12] was “Non-Toxic”. The half-life [13] was 4.23 h, the Activity [14] was “Active” and the inhibition [15] was “Active”. The Cmax [16] was 1500 ng/mL, the inhibition [17] was “Active” and the Activity [18] was “Active”. The Activity [19] was “inactive”, the Vd [20] was 13 L/kg and the MRT last [21] was 2 h. For the same compound, the inhibition [22] was “Active”, the inhibition in vivo at 3 mg/kg (K562 [23]) was 93.8% and the AUC(0-t) [24] was 926 ng·h/mL. The inhibition in vivo at 10 mg/kg (K562 [25]) was 98.8% and the IC50 (K562 [26]) was 0.49 nM.
